Assay results from ChEMBL document CHEMBL3352673, “Novel inhibitors of the high-affinity L-proline transporter as potential therapeutic agents for the treatment of cognitive disorders” (Bioorg Med Chem Lett, 2014).
The source made the active and inactive calls. No cut-off for these calls is given here.

What was measured:
[1] = target: T1, Sodium-dependent proline transporter (Homo sapiens, UniProt Q99884); assay: Inhibition of human high-affinity L-proline transporter expressed in COS1 cells by [3H]proline uptake assay; format: cell-based, COS-1
T1 sequence (Q99884 whole entry): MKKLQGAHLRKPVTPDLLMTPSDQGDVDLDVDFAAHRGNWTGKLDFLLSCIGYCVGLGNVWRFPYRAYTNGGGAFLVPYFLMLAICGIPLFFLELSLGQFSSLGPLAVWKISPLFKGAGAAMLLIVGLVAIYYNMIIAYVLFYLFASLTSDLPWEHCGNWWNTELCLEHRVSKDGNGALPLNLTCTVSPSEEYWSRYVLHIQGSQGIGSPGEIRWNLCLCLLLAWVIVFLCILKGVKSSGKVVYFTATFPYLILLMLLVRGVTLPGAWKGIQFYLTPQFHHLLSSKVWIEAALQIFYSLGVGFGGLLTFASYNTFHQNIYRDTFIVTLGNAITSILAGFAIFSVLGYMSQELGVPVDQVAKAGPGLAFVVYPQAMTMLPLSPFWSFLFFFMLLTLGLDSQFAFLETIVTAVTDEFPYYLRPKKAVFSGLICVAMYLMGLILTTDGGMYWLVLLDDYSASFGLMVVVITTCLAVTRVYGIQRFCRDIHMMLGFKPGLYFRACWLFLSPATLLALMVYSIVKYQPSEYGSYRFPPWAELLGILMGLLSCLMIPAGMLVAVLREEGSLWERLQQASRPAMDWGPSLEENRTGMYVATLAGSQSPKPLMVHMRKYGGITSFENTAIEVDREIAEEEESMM

Mus musculus [2] = assay: Toxicity in albino C57BL/6 mouse at 100 mg/kg, po; format: organism-based; design: dose 100 mg/kg, route oral; details: in vivo
Mus musculus [3] = assay: Toxicity in albino C57BL/6 mouse assessed as effect on open field trial parameters at 100 mg/kg, po; format: organism-based; design: dose 100 mg/kg, route oral; details: in vivo
[4] = AUC (0 to infinity) in albino C57BL/6 mouse at 100 mg/kg, po; format: ADME, organism-based; design: time infinity, dose 100 mg/kg, route oral; details: plasma
Summary of the method: (§1)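 Single oral administration at 100 mpk to C57BL/6 albino mice; plasma exposure parameters (Tmax, Cmax, AUC) derived.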

[5] = Drug level in albino C57BL/6 mouse brain at 100 mg/kg, po after 6 hrs; format: ADME, organism-based; design: dose 100 mg/kg, route oral; details: read-out: Drug uptake
[6] = Tmax in albino C57BL/6 mouse at 100 mg/kg, po; format: ADME, organism-based; design: dose 100 mg/kg, route oral; details: in vivo; summary of the method: as §1
[7] = target: T2, Sodium-dependent dopamine transporter (Homo sapiens, UniProt Q01959); assay: Inhibition of DAT (unknown origin) at 10 uM
[8] = Ratio of drug level in brain to plasma in albino C57BL/6 mouse at 100 mg/kg, po after 6 hrs; format: ADME, organism-based; design: dose 100 mg/kg, route oral; details: read-out: BPR
[9] = Cmax in albino C57BL/6 mouse at 100 mg/kg, po; format: ADME, organism-based; design: dose 100 mg/kg, route oral; details: in vivo; summary of the method: as §1
[10] = Stability in mouse liver S9 fraction assessed as remaining parent compound level after 30 mins; format: ADME, subcellular; details: read-out: Stability
Summary of the method: (§2)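 Compound incubated 30 min with S9 fraction of mouse liver homogenate; parent compound remaining measured.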

Mus musculus [11] = assay: Induction of cognitive improvement in albino C57BL/6 mouse trace conditioning model assessed as improvement in response to conditioned stimulus at 100 mg/kg, po; format: functional, organism-based; design: dose 100 mg/kg
Summary of the method: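 C57 mice (n = 13) given 100 mpk PO alongside a vehicle control group; fear conditioning with context freezing portion scored as response to conditioned stimulus; statistical comparison with vehicle by P value.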

[12] = Inhibition of GlyT (unknown origin); design: species or system Homo sapiens
[13] = target: T2, Sodium-dependent dopamine transporter; assay: Inhibition of DAT (unknown origin)
Mus musculus [14] = assay: Toxicity in mouse assessed as induction of lethargy at 1 mg/kg, iv; format: organism-based; design: dose 1 mg/kg, route intravenous; details: in vivo
Summary of the method: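 Mice dosed IV at 1 mpk and observed for lethargy.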

hERG (KCNH2) = hERG (KCNH2) (Homo sapiens, UniProt Q12809); assay: Inhibition of human ERG at 10 uM
[15] = Stability in mouse liver homogenates assessed as remaining parent compound level after 30 mins; format: ADME, tissue-based; details: liver homogenate, read-out: Stability; summary of the method: as §2
[16] = Protein binding in plasma (unknown origin) by equilibrium dialysis assay; format: ADME, cell-free; details: read-out: PPB (converted)
Summary of the method: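 Plasma protein binding measured by equilibrium dialysis.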

T2 sequence (Q01959 whole entry): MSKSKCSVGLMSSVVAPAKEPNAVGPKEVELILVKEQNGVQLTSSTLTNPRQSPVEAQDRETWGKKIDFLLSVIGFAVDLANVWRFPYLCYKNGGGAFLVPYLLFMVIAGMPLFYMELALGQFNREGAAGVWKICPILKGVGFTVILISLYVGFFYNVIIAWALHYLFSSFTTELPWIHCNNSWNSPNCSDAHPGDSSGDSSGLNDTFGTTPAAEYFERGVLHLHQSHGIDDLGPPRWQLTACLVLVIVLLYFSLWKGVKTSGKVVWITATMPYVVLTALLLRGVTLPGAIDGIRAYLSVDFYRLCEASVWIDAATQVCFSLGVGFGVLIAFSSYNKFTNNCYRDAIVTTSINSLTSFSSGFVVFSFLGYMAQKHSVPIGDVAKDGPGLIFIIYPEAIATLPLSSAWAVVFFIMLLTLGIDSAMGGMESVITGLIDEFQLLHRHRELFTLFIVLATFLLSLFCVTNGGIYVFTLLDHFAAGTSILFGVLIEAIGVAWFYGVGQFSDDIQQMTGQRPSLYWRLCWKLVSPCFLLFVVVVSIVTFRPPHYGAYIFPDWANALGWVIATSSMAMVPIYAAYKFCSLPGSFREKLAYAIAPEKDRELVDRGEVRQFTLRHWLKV
hERG (KCNH2), sequence (Q12809 whole entry): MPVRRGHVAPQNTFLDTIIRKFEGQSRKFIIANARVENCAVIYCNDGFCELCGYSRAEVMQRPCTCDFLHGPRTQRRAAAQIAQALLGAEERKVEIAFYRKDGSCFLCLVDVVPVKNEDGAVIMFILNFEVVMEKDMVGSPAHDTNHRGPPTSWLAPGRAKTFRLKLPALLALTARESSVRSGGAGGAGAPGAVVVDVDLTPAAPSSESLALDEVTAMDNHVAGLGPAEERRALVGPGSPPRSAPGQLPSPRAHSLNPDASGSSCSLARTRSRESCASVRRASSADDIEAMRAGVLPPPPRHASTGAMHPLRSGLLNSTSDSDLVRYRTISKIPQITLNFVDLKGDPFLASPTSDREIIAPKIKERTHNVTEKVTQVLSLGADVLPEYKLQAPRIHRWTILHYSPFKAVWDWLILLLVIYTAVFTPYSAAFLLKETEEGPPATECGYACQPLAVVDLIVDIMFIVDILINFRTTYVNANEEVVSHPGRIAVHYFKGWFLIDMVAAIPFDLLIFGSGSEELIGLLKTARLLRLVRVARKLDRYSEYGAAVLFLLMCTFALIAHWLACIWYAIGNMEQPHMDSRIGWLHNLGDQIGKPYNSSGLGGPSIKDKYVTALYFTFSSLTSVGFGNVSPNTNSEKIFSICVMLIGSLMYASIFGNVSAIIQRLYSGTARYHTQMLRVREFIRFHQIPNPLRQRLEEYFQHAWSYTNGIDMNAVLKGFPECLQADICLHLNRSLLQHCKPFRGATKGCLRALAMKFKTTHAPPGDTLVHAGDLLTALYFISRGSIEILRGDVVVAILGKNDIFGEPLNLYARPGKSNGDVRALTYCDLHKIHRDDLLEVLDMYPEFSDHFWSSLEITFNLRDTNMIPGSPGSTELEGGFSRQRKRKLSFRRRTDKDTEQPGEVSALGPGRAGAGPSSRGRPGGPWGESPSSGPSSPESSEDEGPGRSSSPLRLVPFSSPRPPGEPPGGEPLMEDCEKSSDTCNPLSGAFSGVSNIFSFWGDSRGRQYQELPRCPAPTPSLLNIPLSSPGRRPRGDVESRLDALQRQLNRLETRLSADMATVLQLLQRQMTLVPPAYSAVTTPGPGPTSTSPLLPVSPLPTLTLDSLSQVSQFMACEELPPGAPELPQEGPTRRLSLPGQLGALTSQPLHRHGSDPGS

Compound	IC50 [1] [nM]	also measured
O=C(c1ccc(-c2ccccc2C(F)(F)F)cc1)N1CCN(c2ncccn2)CC1	1260	
O=C(c1ccc(-c2ccc(Cl)s2)cc1)N1CCN(c2ncccn2)CC1	150	
CC1CN(C(=O)c2ccc(-c3ccccc3)cc2)CCN1c1ncccn1 (stereo not given)	477	
O=C(c1ccc(Oc2ccccc2)cc1)N1CCN(c2ncccn2)CC1	1950	
O=C(c1ccc(-c2ccccc2)cc1)N1CCN(c2cnccn2)CC1	1300	
C[C@@H]1CN(c2ncccn2)CCN1C(=O)c1ccc(-c2ccc(Cl)cc2)cc1	57	
N#Cc1cccc(-c2ccc(C(=O)N3CCN(c4ncccn4)CC3)cc2)c1	190	
O=C(c1ccc(-c2cccc(Cl)c2)cc1)N1CC2CCC(C1)N2c1ncccn1	27	Activity (Mus musculus [2]): Non-toxic; Activity (Mus musculus [3]): Non-toxic; AUC(0-inf) [4]: 24000 ng·h/mL; concentration at 6 h [5]: 2260 ng/mL; Tmax [6]: 22.8 min; inhibition [7]: inactive; Kp at 6 h [8]: 1.7; Cmax [9]: 4500 ng/mL; remaining at 0.5 h [10]: 75%; Activity (Mus musculus [11]): inactive
O=C(c1cccc(-c2ccccc2)c1)N1CCN(c2ncccn2)CC1	1880	
O=C(c1ccc(-c2ccccc2)cc1)N1CCN(c2nccs2)CC1	146	
O=C(c1ccc(-c2cccc(Cl)c2)cc1)N1C2CCC1CN(c1ncccn1)C2	18	IC50 [12]: > 10000 nM; IC50 [13]: 6100 nM; Activity (Mus musculus [14]): Toxic; inhibition at 10 µM (hERG (KCNH2)): 59%; remaining at 0.5 h [10]: 70%
O=C(c1ccc(-c2cccc(Cl)c2)cc1)N1CCN(c2ncccn2)CC1CO (stereo not given)	76	
O=C(c1ccc(-c2ccccc2)cc1)N1CCN(c2cccnn2)CC1	5000	
Cc1ccc(-c2ccc(C(=O)N3CCN(c4ncccn4)CC3)cc2)s1	61	
O=C(c1ccccc1-c1ccccc1)N1CCN(c2ncccn2)CC1	6010	
O=C(O)C1CN(c2ncccn2)CCN1C(=O)c1ccc(-c2cccc(Cl)c2)cc1 (stereo not given)	128	
Cc1ccccc1-c1ccc(C(=O)N2CCN(c3ncccn3)CC2)cc1	653	
O=C(c1ccc(-c2ccccc2)cc1)N1CCN(c2nccc(C(F)(F)F)n2)CC1	2180	
CC(C)(C)C1CN(c2ncccn2)CCN1C(=O)c1ccc(-c2cccc(Cl)c2)cc1 (stereo not given)	700	
Cc1csc(-c2ccc(C(=O)N3CCN(c4ncccn4)CC3)cc2)c1	34	
O=C(c1ccc(OCc2ccccc2)cc1)N1CCN(c2ncccn2)CC1	270	remaining at 0.5 h [15]: 45%

Compound	IC50 [1] [nM]	also measured
O=C(c1ccc(-c2ccccc2)cc1)N1CCN(c2ncccn2)CC1	280	
O=C(c1ccc(-c2cccc(OC(F)(F)F)c2)cc1)N1CCN(c2ncccn2)CC1	73	
O=C(c1ccc(-c2cccc(C(F)(F)F)c2)cc1)N1CCN(c2ncccn2)CC1	71	
C[C@H]1CN(c2ncccn2)CCN1C(=O)c1ccc(-c2ccc(Cl)cc2)cc1	21	
O=C(c1ccc(NCc2ccccc2)cc1)N1CCN(c2ncccn2)CC1	870	remaining at 0.5 h [15]: 63%; fraction unbound [16]: 0.05
O=C(c1ccc(C2CCCCC2)cc1)N1CCN(c2ncccn2)CC1	7010	
O=C(c1ccc(-c2ccc(Cl)cc2)cc1)N1CCN(c2ncccn2)CC1	52	fraction unbound [16]: 0.022
CC1(C)CN(c2ncccn2)CCN1C(=O)c1ccc(-c2cccc(Cl)c2)cc1	53	
O=C(c1ccc(-c2ccccc2)cc1)N1CCN(c2ccccn2)CC1	160	remaining at 0.5 h [10]: 53%
O=C(c1ccc(-c2cccc(Cl)c2)cc1)N1CC2CC1CN2c1ncccn1 (stereo not given)	1340	
O=C(c1ccc(-c2cccc(Cl)c2)cc1)N1CCCN(c2ncccn2)CC1	89	
N#Cc1ccc(-c2ccc(C(=O)N3CCN(c4ncccn4)CC3)cc2)cc1	190	
CCc1ccc(-c2ccc(C(=O)N3CCN(c4ncccn4)CC3)cc2)cc1	77	
O=C(c1ccc(-c2cccc(Cl)c2)cc1)N1CCN(c2ncccn2)CC1	36	IC50 [12]: > 10000 nM; fraction unbound [16]: 0.008; IC50 [13]: 3400 nM; remaining at 0.5 h [10]: 90%
CC1CN(c2ncccn2)CC(C)N1C(=O)c1ccc(-c2cccc(Cl)c2)cc1 (stereo not given)	24	
O=C(c1ccc(-c2ccccc2)cc1)N1CCN(c2ccccc2)CC1	1480	
Cc1ccnc(N2CCN(C(=O)c3ccc(-c4ccccc4)cc3)CC2)n1	270	
COc1ccc(-c2ccc(C(=O)N3CCN(c4ncccn4)CC3)cc2)cc1	230	
Cc1ccc(-c2ccc(C(=O)N3CCN(c4ncccn4)CC3)cc2)cc1	34	
O=C(c1ccc(-c2cccc(Cl)c2)cc1)N1CC2CN(c3ncccn3)CC2C1 (stereo not given)	36	
